One test is filed under the species Felis catus. As to the kind of experiment: Inotropic activity in cat papillary muscle at 10e-5 M expressed as percent of control. It counts as functional. The method, boiled down: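 Isolated-tissue bath preparation with contractions recorded on a polygraph. Compounds were dissolved in DMSO and added cumulatively, each concentration being allowed to produce its maximal response before the next higher one was added.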

The subject of another test is Canis familiaris. The experiment in a line: Tested in anesthetized dog for its inotropic activity after intravenous administration. As to conditions: Canis lupus familiaris. The test is classed as functional. The method, boiled down:
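Mongrel dogs of either sex (7-14 kg), anesthetized with sodium pentobarbital (35 mg/kg iv). Dosing was via a femoral vein cannula. Contractility was measured by a Walton-Brodie strain-gauge arch on the right ventricle (tension 50 g); heart rate by cardiometer; lead II ECG. Doses of 0.01 to 8.0 mg/kg iv were given in increasing steps at 5-min intervals. Peak responses are reported as mean ± SEM (n = 4) or mean ± range (n = 2).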

Take `COc1ccc(-c2cn3nccnc3n2)c(OC)c1`: the “Inotropic activity (% of control)” value in the test listed under Felis catus stood at 130%. Same read-out and setting: in the case of `COc1ccc(-c2cn3ncccc3n2)c(OC)c1` it was 115%. In the case of `COc1cc(S(C)(=O)=O)ccc1-c1nc2ccncc2[nH]1`, in the test on Canis familiaris, the median effective dose (ED50) (usually the dose at which the effect has come halfway, by size or by number of responders) came to 0.02 mg/kg. Moreover, the “Inotropic activity (% of control)” value in the test listed under Felis catus is 176%. The molecule `COc1ccc(-c2cn3ccncc3n2)c(OC)c1` registered an ED50 in the test with Canis familiaris of 0.7 mg/kg. The “Inotropic activity (% of control)” value in the test filed under Felis catus is listed as 145%. In the test on Canis familiaris, `COc1cc([S+](C)[O-])ccc1-c1cn2ccncc2n1` (stereo not drawn) had an ED50 of 0.1 mg/kg. For the same molecule, the “Inotropic activity (% of control)” value in the test listed under Felis catus is given as 161%. For `COc1cc(SC)ccc1-c1cn2ccncc2n1`, in the test on Canis familiaris, the 50% effect level (ED50) was put at a dose of 0.5 mg/kg. Moreover, the “Inotropic activity (% of control)” value in the test listed under Felis catus amounted to 140%. For the molecule `COc1ccc(-c2nc3cc[nH]cc-3n2)c(OC)c1`, the median effective dose (ED50) in the test with Canis familiaris was 0.3 mg/kg. In addition, the “Inotropic activity (% of control)” value in the test listed under Felis catus was 158%. With `COc1cc(SC)ccc1-c1nc2cc[nH]cc-2n1`, the ED50 in the test on Canis familiaris was determined as 0.2 mg/kg. Moreover, the “Inotropic activity (% of control)” value in the test listed under Felis catus amounted to 143%. In the test on Canis familiaris, `COc1cc([S+](C)[O-])ccc1-c1nc2cnccc2[nH]1` (stereo not drawn) [ISOMAZOLE] showed an ED50 of 0.03 mg/kg. Further, in the test listed under Felis catus, the “Inotropic activity (% of control)” value stood at 172%. Turning to `COc1ccc(-c2cn3cccnc3n2)c(OC)c1`, the “Inotropic activity (% of control)” value in the test filed under Felis catus is 136%.

As for `COc1ccc(-c2cn3ccccc3n2)c(OC)c1`, the “Inotropic activity (% of control)” value in the test listed under Felis catus came to 98%. With `COc1ccc(-c2cn3cnccc3n2)c(OC)c1`, the “Inotropic activity (% of control)” value in the test listed under Felis catus was found to be 114%. On to `COc1ccc(-c2nc3ccc[nH]c-3n2)c(OC)c1`, for which the “Inotropic activity (% of control)” value in the test listed under Felis catus came to 146%.

On to `COc1cc([S+](C)[O-])ccc1-c1nc2cccnc2[nH]1` (stereo not drawn) [SULMAZOLE], for which the “Inotropic activity (% of control)” value in the test filed under Felis catus is on record as 112%. Molecule `COc1cc(S(C)(=O)=O)ccc1-c1cn2ccncc2n1` showed a 50% effective dose (ED50) with Canis familiaris of 0.02 mg/kg. The “Inotropic activity (% of control)” value in the test listed under Felis catus is reported as 180%.

The values above are taken from ChEMBL document CHEMBL1124181, “Imidazo[1,2-a]pyrimidines and imidazo[1,2-a]pyrazines: the role of nitrogen position in inotropic activity” (1988).
